Experiments:
[1] = Plasma protein binding in rat plasma; type: ADME, cell-free; settings: read-out: PPB (converted)
[2] = Ratio of drug level in cerebrospinal fluid in Sprague-Dawley rat at 10 mg/kg, po to unbound fraction in rat plasma; type: ADME, organism-based, CSF/Plasma; set-up: dose 10 mg/kg, route oral; settings: in vivo
[3] = Ratio of drug level in brain to plasma in Sprague-Dawley rat at 10 mg/kg, po; type: ADME, organism-based; set-up: dose 10 mg/kg, route oral; settings: read-out: BPR
[4] = tested on: Cerebrospinal fluid; experiment: Drug level in Sprague-Dawley rat cerebrospinal fluid at 10 mg/kg, po; type: ADME, organism-based; set-up: dose 10 mg/kg, route oral; settings: in vivo, read-out: Drug uptake; note: time not given here
[5] = tested on: Brain; experiment: Drug level in Sprague-Dawley rat brain at 10 mg/kg, po; type: ADME, organism-based; set-up: dose 10 mg/kg, route oral; settings: in vivo, read-out: Drug uptake; note: time not given here
[6] = tested on: Plasma; experiment: Plasma concentration in Sprague-Dawley rat at 10 mg/kg, po; type: ADME, organism-based; set-up: dose 10 mg/kg, route oral; settings: in vivo; note: time not given here
[7] = Apparent permeability of the compound; type: physicochemical; settings: not told
[8] = target: T1, Muscarinic acetylcholine receptor M1 (Homo sapiens) (UniProt P11229); experiment: Positive allosteric modulation of human muscarinic M1 receptor expressed CHO cells assessed as intrinsic potency of acetylcholine-induced calcium mobilization by FLIPR assay relative to control; type: functional, cell-based
T1 sequence (whole entry): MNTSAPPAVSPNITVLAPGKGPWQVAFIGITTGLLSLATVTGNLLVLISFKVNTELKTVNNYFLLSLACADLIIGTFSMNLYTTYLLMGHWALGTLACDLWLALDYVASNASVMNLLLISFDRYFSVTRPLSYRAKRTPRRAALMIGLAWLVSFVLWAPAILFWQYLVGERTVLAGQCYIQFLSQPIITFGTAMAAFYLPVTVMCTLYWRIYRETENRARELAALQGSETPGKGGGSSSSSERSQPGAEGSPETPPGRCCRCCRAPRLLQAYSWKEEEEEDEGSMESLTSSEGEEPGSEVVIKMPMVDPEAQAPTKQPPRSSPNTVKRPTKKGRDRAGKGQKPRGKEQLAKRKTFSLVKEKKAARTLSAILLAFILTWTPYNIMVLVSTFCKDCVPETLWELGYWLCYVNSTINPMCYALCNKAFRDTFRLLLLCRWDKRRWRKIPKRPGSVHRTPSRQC
How it was run: (§1)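 Human M1 receptor expressed in CHO cells, with calcium mobilization read by FLIPR. Inflection point (IP, nM) and % max response are taken as the numerical average of at least two experiments. Interassay variability was ±30% for IP unless noted otherwise.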

[9] = target: T1, Muscarinic acetylcholine receptor M1 (Homo sapiens); experiment: Positive allosteric modulation of human muscarinic M1 receptor expressed CHO cells assessed as intrinsic potency of acetylcholine-induced calcium mobilization by FLIPR assay; type: functional, cell-based; how it was run: as §1
[10] = target: Multidrug resistance protein 1a (Rattus norvegicus, UniProt Q6PSM0); experiment: Activity at rat MDR1a assessed as ratio of permeability from basolateral to apical side over permeability from apical to basolateral side by cell based assay
Sequence of Multidrug resistance protein 1a (Q6PSM0 whole entry): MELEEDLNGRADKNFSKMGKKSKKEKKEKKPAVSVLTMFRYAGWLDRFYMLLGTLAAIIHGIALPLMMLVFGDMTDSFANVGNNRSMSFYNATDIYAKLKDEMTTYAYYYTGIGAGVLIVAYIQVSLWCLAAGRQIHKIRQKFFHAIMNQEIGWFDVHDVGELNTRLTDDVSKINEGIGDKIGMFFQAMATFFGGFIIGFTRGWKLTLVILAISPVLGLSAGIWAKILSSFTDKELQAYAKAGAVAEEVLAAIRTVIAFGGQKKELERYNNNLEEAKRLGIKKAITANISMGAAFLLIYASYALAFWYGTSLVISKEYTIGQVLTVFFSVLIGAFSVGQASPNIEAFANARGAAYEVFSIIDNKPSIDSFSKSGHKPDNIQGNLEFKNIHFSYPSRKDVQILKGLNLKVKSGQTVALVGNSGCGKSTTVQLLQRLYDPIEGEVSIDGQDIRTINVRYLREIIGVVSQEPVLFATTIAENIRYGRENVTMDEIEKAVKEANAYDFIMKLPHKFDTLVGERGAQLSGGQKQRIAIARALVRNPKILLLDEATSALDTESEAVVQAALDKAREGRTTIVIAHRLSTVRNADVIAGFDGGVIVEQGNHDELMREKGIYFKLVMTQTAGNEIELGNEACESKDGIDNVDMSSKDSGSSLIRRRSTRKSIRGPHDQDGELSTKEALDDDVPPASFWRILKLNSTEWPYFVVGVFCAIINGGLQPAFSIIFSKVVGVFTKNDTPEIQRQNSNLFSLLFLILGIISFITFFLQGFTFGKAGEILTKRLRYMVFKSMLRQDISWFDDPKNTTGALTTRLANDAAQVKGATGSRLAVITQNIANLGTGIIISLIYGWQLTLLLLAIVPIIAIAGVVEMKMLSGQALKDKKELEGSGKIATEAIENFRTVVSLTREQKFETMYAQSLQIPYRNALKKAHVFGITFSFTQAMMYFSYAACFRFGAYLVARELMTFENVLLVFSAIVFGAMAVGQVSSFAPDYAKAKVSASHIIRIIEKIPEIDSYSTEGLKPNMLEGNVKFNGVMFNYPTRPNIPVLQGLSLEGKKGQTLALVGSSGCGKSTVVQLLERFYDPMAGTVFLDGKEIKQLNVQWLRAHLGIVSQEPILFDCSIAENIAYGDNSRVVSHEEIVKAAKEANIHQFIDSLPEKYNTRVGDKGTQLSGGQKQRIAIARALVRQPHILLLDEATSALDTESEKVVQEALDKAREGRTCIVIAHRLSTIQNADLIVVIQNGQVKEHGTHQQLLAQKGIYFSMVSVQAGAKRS

[11] = target: ATP-dependent translocase ABCB1 (Homo sapiens, UniProt P08183); experiment: Activity at human MDR1 assessed as ratio of permeability from basolateral to apical side over permeability from apical to basolateral side by cell based assay
Sequence of ATP-dependent translocase ABCB1 (P08183 whole entry): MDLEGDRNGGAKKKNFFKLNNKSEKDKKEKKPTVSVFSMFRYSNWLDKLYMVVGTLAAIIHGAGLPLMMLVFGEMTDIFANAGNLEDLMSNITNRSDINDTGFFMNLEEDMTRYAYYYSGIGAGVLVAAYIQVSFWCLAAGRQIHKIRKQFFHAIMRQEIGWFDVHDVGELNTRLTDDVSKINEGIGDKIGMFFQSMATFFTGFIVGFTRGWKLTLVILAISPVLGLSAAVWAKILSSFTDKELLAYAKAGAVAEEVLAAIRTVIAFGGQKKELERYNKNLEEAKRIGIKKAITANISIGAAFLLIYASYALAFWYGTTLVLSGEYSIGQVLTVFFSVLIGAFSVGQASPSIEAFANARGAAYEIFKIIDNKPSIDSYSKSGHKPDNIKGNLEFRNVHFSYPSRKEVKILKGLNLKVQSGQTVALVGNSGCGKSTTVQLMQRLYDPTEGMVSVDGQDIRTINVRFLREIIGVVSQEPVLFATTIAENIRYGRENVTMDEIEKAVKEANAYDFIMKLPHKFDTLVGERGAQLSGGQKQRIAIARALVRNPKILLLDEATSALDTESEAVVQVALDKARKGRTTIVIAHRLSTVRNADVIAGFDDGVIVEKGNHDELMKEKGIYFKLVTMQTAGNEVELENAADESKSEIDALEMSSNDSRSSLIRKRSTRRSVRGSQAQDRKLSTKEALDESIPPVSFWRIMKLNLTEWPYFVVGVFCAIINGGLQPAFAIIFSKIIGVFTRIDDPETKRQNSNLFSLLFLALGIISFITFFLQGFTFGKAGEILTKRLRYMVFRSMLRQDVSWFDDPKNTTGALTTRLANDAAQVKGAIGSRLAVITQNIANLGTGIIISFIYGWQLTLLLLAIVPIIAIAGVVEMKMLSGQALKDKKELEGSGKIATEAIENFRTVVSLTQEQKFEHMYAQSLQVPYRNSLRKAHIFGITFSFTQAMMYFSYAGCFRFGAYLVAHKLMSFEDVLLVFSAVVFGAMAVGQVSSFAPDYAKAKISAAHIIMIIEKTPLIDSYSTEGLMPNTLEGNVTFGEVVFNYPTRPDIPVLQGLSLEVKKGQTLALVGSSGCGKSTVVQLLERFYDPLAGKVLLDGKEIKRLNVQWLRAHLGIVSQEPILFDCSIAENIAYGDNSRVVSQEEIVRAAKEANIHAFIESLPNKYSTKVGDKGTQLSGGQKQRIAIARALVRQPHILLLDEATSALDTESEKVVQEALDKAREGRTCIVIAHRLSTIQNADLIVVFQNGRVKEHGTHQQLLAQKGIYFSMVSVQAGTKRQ

[12] = target: T1, Muscarinic acetylcholine receptor M1 (Homo sapiens); experiment: Positive allosteric modulation of human muscarinic M1 receptor expressed CHO cells assessed as intrinsic potency of acetylcholine-induced calcium mobilization by FLIPR assay relative to acetylcholine; type: functional, cell-based; how it was run: as §1

fraction unbound [1]	Ratio [2]	Kp [3]	concentration [4] [nM]	concentration [5] [nM]	concentration [6] [µM]	Papp [7] [×10⁻⁶ cm/s]	%max [8] [%]	Activity [9] [nM]	Ratio [10]	Ratio [11]	fold change (FC) [12]	SMILES
0.1	< 0.1	0.22	5	420	2.06	32	74	260	1.9	1.3	–	COc1c(C(=O)N[C@H]2CCCC[C@@H]2O)cc(Cc2ccc(Cl)nc2)c2ccccc12
0.006	0.38	0.2	11	860	4.9	28	73	24	1.5	0.9	10	COc1c(C(=O)N[C@H]2CCCC[C@@H]2O)cc(Cc2ccc(-c3cccnc3)nc2)c2ccccc12
–	–	–	–	–	–	–	76	170	–	–	–	COc1c(C(=O)N[C@H]2CCCC[C@@H]2O)cc(Cc2ccc(SC)nc2)c2ccccc12
0.014	0.34	0.17	8.7	370	2.1	31	83	87	3.2	1.7	–	COc1c(C(=O)N[C@H]2CCCC[C@@H]2O)cc(Cc2ccc(-n3cccn3)nc2)c2ccccc12
–	–	–	–	–	–	–	73	190	–	–	–	CCc1ccc(Cc2cc(C(=O)N[C@H]3CCCC[C@@H]3O)c(OC)c3ccccc23)cn1
–	–	–	–	–	–	–	35	9100	–	–	–	O=C(N[C@H]1CCCC[C@@H]1O)c1cc(Cc2ccc(Cl)nc2)c2ccccc2c1O
–	–	–	–	–	–	–	37	980	–	–	–	CCOc1c(C(=O)N[C@H]2CCCC[C@@H]2O)cc(Cc2ccc(Cl)nc2)c2ccccc12
–	–	–	–	–	–	–	83	3900	–	–	–	COc1c(C(=O)N[C@H]2CCCC[C@@H]2O)cc(CN2CCN(c3cnn(C)c3)CC2)c2ccccc12
–	–	–	–	–	–	–	85	140	–	–	–	COc1ccc(Cc2cc(C(=O)N[C@H]3CCCC[C@@H]3O)c(OC)c3ccccc23)cn1
0.016	0.9	0.21	91	1200	6.02	35	93	121	2.1	1.6	100	COc1c(C(=O)N[C@H]2CCCC[C@@H]2O)cc(Cc2ccc(C)nc2)c2ccccc12
–	–	–	–	–	–	31	62	303	2.3	1.7	–	COc1c(C(=O)N[C@H]2CCCC[C@@H]2O)cc(CN2CCC(C#N)(c3ccccn3)CC2)c2ccccc12
0.001	–	0.06	–	1600	29	27	77	17	1.4	1.1	–	COc1c(C(=O)N[C@H]2CCCC[C@@H]2O)cc(Cc2ccc(-c3cnn(C)c3)nc2)c2ccccc12
–	–	–	–	–	–	–	47	7400	–	–	–	CCc1c(C(=O)N[C@H]2CCCC[C@@H]2O)cc(Cc2ccc(Cl)nc2)c2ccccc12
–	–	–	–	–	–	–	18	> 10000	–	–	–	CC(=O)Oc1c(C(=O)N[C@H]2CCCC[C@@H]2O)cc(Cc2ccc(Cl)nc2)c2ccccc12
–	–	–	–	–	–	–	57	4000	–	–	–	COc1c(C(=O)N[C@H]2CCCC[C@@H]2O)cc(CN2CCN(c3cc4ccccc4cn3)CC2)c2ccccc12
–	–	–	–	–	–	–	88	74	–	–	–	C=Cc1ccc(Cc2cc(C(=O)N[C@H]3CCCC[C@@H]3O)c(OC)c3ccccc23)cn1
–	–	–	–	–	–	–	–	5400	–	–	–	COc1c(C(=O)O)cc(CN2CCC(C#N)(c3ccccn3)CC2)c2ccccc12
–	–	–	–	–	–	–	68	1100	–	–	–	C=CCOc1c(C(=O)N[C@H]2CCCC[C@@H]2O)cc(Cc2ccc(Cl)nc2)c2ccccc12
–	–	–	–	–	–	–	–	3330	–	–	–	COc1ccc(Cc2cc(C(=O)O)c(OC)c3ccccc23)cc1
–	–	–	–	–	–	29	–	–	21.1	11.1	–	N#CC1(c2ccccn2)CCN(Cc2cc(C(=O)N[C@H]3CCCC[C@@H]3O)c(=O)n3ccccc23)CC1

— ChEMBL document CHEMBL3124934, “Identification of a methoxynaphthalene scaffold as a core replacement in quinolizidinone amide M(1) positive allosteric modulators” (Bioorg Med Chem Lett, 2014)
